Experimental data pooled from the literature.
Lines come from different studies, so protocols differ.
Target: Serine/threonine-protein kinase BRSK1 (BRSK1, Homo sapiens, UniProt Q8TDC3)
Residues used in one study (Q8TDC3 1-778): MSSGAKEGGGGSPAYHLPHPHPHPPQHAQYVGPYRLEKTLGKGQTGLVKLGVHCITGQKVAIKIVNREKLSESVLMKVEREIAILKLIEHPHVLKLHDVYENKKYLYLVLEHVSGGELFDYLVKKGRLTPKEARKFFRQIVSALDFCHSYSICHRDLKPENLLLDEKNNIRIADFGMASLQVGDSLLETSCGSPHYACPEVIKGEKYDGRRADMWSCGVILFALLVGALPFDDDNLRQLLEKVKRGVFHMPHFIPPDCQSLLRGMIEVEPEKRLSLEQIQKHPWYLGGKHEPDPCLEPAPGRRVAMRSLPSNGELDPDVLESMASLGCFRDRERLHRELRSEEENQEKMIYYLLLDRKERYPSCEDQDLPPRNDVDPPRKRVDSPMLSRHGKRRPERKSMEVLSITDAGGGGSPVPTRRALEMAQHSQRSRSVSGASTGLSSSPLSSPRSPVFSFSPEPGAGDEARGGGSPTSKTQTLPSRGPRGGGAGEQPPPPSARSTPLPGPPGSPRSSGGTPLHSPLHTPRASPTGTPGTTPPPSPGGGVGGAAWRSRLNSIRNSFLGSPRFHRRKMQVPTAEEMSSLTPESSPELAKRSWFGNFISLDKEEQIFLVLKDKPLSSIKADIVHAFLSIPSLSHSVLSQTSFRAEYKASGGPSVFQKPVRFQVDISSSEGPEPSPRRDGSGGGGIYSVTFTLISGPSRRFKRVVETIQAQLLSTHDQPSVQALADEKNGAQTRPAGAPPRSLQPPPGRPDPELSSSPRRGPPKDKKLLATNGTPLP

Compound | read-out | action | method | tested at | quantity | value
C=CC(=O)N1CCC([C@@H]2CCNc3c(C(N)=O)c(-c4ccc(Oc5ccccc5)cc4)nn32)CC1 | enzyme activity | inhibitor |  | 1 µM | inhibition | 0%
C1=C/COCc2cc(ccc2OCCN2CCCC2)Nc2nccc(n2)-c2cccc(c2)COC/1 | binding |  |  | 0.1 µM | remaining binding | 99%
CO[C@@H]1[C@H](N(C)C(=O)c2ccccc2)C[C@H]2O[C@]1(C)n1c3ccccc3c3c4c(c5c6ccccc6n2c5c31)C(=O)NC4 | enzyme activity | inhibitor |  | 1 µM | inhibition | 48%
COc1ccc2[nH]c3c4[nH]c5ccc(OC)cc5c4c4c(c3c2c1)C(=O)NC4=O | binding |  |  | 1 µM | remaining binding | 10%
CCCCC(=O)Nc1ccc(-c2ccc3ncn(CCC)c(=O)c3c2)cn1 | binding |  | competition with immobilised ligand | 0.5 µM | remaining binding | 100%
COc1ccc2oc(-c3ccc4nc(N)oc4c3)c/c(=N\c3ccccc3NC(=O)CCN)c2c1 | binding |  |  | 1 µM | remaining binding | 103%
C#Cc1cc(-c2cc(Nc3nc(N[C@@H](C)c4ccc(F)cn4)ncc3Cl)n[nH]2)ccc1C=O | enzyme activity | inhibitor |  | 0.2 µM | inhibition | 10.3%
Cc1ccc(NC(=O)c2ccnc(C(F)(F)F)c2)cc1-c1cc(OCCO)nc(N2CCOCC2)c1 | binding |  |  | 1 µM | remaining binding | 93%
